Bioassay records: PubChem, Broad Institute
The sample as a whole holds a higher share of hits than the screen did.
KDM4C inh – KDM4C (human) demethylase inhibition. Q9H3R0. GST-KDM4C 2-372, H3K9me3 peptide, LANCE TR-FRET. inhibition, % at 12.5 µM. 0.15% of 96,000 active;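 active means mean replicate inhibition above about 25%, with at least 55% of replicates also reaching it, limit read from the data, passing the limit was not always enough; inconclusive means only one of those two conditions met; inactive means neither condition met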
Target sequence (Q9H3R0 2-372 limits assumed): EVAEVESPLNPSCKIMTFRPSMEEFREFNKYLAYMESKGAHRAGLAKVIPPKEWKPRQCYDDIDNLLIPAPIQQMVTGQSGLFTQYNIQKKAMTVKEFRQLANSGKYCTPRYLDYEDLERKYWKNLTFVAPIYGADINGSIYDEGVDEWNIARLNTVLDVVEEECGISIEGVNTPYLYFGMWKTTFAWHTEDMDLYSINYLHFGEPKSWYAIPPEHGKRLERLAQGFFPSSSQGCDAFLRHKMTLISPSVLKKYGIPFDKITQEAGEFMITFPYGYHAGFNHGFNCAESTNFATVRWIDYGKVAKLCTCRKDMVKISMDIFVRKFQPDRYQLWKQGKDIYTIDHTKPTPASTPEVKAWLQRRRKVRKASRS
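System – N-terminal GST-fused human GASC-1 (KDM4C) fragment, residues 2-372 · Input – enzyme final amount 10 nM · Technique – LANCE TR-FRET, Eu antibody, ULight-streptavidin, EDTA, ex 340 nm, em 618/671 nm · Medium – HEPES buffer, pH 7.5, plus ascorbate · Incubation – enzyme reaction 30 min, then detection 60 min, both room temperature · Reagent – H3K9me3 peptide with Fe(II)/2OG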
IDH1 R132H inh – IDH1 R132H (human) inhibition; IDH1 R132H reductase, diaphorase/resazurin fluorescence, 60 min; inhibition, % at 10 µM; 0.18% of 70,000 active; in the data active means inhibition above about 34%; inconclusive means no clear call, values can overlap the other calls; inactive means below about 11%
Target sequence (O75874 whole entry R132H): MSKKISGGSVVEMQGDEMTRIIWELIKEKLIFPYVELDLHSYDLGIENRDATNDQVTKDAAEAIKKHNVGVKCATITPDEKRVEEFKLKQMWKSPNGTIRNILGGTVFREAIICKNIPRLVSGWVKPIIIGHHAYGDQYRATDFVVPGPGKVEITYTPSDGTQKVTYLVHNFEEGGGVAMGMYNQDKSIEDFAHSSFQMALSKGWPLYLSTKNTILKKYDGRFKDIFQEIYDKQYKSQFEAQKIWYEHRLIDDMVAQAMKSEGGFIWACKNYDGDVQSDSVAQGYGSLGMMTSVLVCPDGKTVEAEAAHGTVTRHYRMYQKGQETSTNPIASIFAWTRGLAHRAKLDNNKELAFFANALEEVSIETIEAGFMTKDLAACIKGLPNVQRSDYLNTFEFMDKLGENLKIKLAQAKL
T cruzi growth-1 – T. cruzi proliferation inhibition; T. cruzi beta-gal in NIH3T3, GalScreen luminescence, 90 h; inhibition, % at 8.34 µM; 5.9% of 77,000 active;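 active means mean inhibition above about 93%, with at least 55% of replicates each passing it, limit read from the data, passing the limit was not always enough; inconclusive means only one of those two conditions holds; inactive means neither condition holds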
T cruzi growth-2 – inhibitors of T. cruzi proliferation; shares compounds with T cruzi growth-1; T. cruzi beta-gal in NIH3T3, GalScreen luminescence, 90 h; inhibition, % at 8.35 µM; 72% of 5,600 active; AID 651739;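 active means mean replicate inhibition above about 95% and at least 55% of replicates individually reaching it, limit read from the data; inconclusive means only one of the two criteria is met; inactive means neither criterion is met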
T cruzi growth-3 – inhibitors of T. cruzi proliferation; T. cruzi beta-gal in NIH3T3, GalScreen luminescence, 90 h; shares compounds with T cruzi growth-1; 21% of 5,600 active; AID 651740; inhibition, % at 2.09 µM;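 active means mean inhibition above about 95%, with at least 55% of replicates also reaching it, limit read from the data; inconclusive means meets just one of the two conditions; inactive means meets neither condition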
NIH3T3 tox – kills mouse NIH/3T3 fibroblasts; shares compounds with T cruzi growth-1; NIH/3T3 viability, CellTiter-Glo ATP luminescence, 90 h; cytotoxicity (signal decrease), % at 8.35 µM; 14% of 5,600 active; AID 651742;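 active means mean signal decrease across replicates above about 35% based on untreated-well scatter, with enough replicates individually passing, limit read from the data; inconclusive means no rule stated though some were filed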
NIH3T3 tox 2 – kills mouse NIH/3T3 fibroblasts. inhibition, % at 24.9 µM. shares compounds with T cruzi growth-1. 56% of 5,600 active. NIH/3T3 viability, CellTiter-Glo ATP luminescence, 90 h. AID 651744;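 active means mean loss of cell viability signal at or above a set limit, and enough replicates individually reaching it; inconclusive means meets only the mean limit or only the replicate share; inactive means meets neither condition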
Of the large screens only hits and unclear results are named; the others gave an inactive call (follow-up assays come after a bar, where shown).

CCC(=O)NC[C@H]1[C@@H](c2ccc(-c3ccccc3)cc2)[C@H](CO)N1C(=O)C1CC1	T cruzi growth-1 98 (no result: IDH1 R132H inh) | T cruzi growth-2 inactive | T cruzi growth-3 inactive | NIH3T3 tox inactive | NIH3T3 tox 2 inactive
CCS(=O)(=O)CCSc1nc(C)c(C(=O)Nc2ccccc2)c(-c2ccccc2)c1C#N	none (no result: KDM4C inh, T cruzi growth-1)
COc1ccc(NC(=O)Nc2ccc3c(c2)C(=O)N([C@@H](C)CO)C[C@@H](C)[C@@H](CN(C)S(=O)(=O)c2ccc(Cl)cc2)OCCCC[C@@H](C)O3)cc1	T cruzi growth-1 121 (no result: IDH1 R132H inh) | T cruzi growth-2 105 | T cruzi growth-3 inactive | NIH3T3 tox inactive | NIH3T3 tox 2 inactive
Cc1ccc(S(=O)(=O)N2CC[C@H]3[C@@H](CO)N(C)c4ccc(-c5ccccc5F)cc4[C@H]32)cc1	none (no result: IDH1 R132H inh)
CCc1cccc(OCC(=O)Nc2cccc(-c3nnc(-c4ccccc4)o3)c2)c1	none (no result: KDM4C inh, T cruzi growth-1)
C[C@H](CO)N1C[C@H](C)[C@H](CN(C)C(=O)Nc2ccc(F)cc2)OCCCC[C@H](C)Oc2ccc(NC(=O)C3CCCCC3)cc2C1=O	none (no result: IDH1 R132H inh)
CN(CC(=O)Nc1cccc(I)c1)S(=O)(=O)c1ccc(Cl)cc1	none (no result: KDM4C inh, T cruzi growth-1)
CC(Sc1nc2ccccc2[nH]1)C(=O)Nc1ccc(S(N)(=O)=O)cc1 (stereo unspecified)	none (no result: KDM4C inh, T cruzi growth-1)
COc1ccc(NC(=O)N2CCCCN3[C@H](CO)[C@H](c4ccc(-c5ccccc5C)cc4)[C@@H]3C2)cc1	none (no result: IDH1 R132H inh)
C[C@@H]1CN([C@@H](C)CO)C(=O)c2cc(NC(=O)Nc3ccc(C(F)(F)F)cc3)ccc2O[C@@H](C)CCCCO[C@@H]1CN(C)Cc1ccc(C(F)(F)F)cc1	T cruzi growth-1 95.1 (no result: IDH1 R132H inh) | T cruzi growth-2 102.2 | T cruzi growth-3 104.6 | NIH3T3 tox inactive | NIH3T3 tox 2 inactive
C[C@H](CO)N1C[C@H](C)[C@H](CN(C)C(=O)NC2CCCCC2)OCc2cnnn2CCCC1=O	none (no result: IDH1 R132H inh)
N#C[C@H]1[C@@H](c2ccc(-c3ccc(F)cc3)cc2)[C@@H](CO)N1C(=O)Cc1ccccc1	none (no result: IDH1 R132H inh)
COc1ccc(-c2ccc([C@@H]3[C@@H](C#N)N(C(=O)CN(C)C)[C@@H]3CO)cc2)cc1	T cruzi growth-1 108 | T cruzi growth-2 inactive | T cruzi growth-3 inactive | NIH3T3 tox inactive | NIH3T3 tox 2 inactive
Nc1cc(=O)nc(SCC(=O)N(c2ccccc2)c2ccccc2)n1-c1ccccc1	none (no result: KDM4C inh, T cruzi growth-1)
O=C(C[C@@H]1C[C@H]2c3cc(NC(=O)c4ccc5c(c4)OCO5)ccc3O[C@H]2[C@H](CO)O1)NCc1ccc(Cl)cc1	none
C[C@@H]1CCCCO[C@@H](CN(C)CC2CCCCC2)[C@@H](C)CN([C@H](C)CO)C(=O)c2cc(N(C)C)ccc2O1	none
C[C@H]1CN([C@@H](C)CO)C(=O)c2cc(NC(=O)C3CCCCC3)ccc2O[C@H]1CN(C)Cc1ccc(-c2ccccc2)cc1	none
O=C(C[C@@H]1C[C@@H]2c3cc(NC(=O)Nc4ccccc4)ccc3O[C@@H]2[C@H](CO)O1)NCC1CC1	T cruzi growth-1 102 | T cruzi growth-2 inactive | T cruzi growth-3 inactive | NIH3T3 tox inactive | NIH3T3 tox 2 inactive
COc1cc(OC)cc(-c2nnc(SCC(=O)Nc3ccc(Cl)cc3C)n2-c2ccccc2)c1	none (no result: KDM4C inh, T cruzi growth-1)
CC(C)NC(=O)N(C)C[C@H]1Oc2cc(C#Cc3ccccn3)ccc2S(=O)(=O)N([C@@H](C)CO)C[C@H]1C	none
O=C(C[C@H]1CC[C@H]2[C@@H](COC[C@H](O)CN2CCC(F)(F)F)O1)NCc1ccc(Oc2ccccc2)cc1	T cruzi growth-1 108 (no result: IDH1 R132H inh) | T cruzi growth-2 104 | T cruzi growth-3 inactive | NIH3T3 tox inactive | NIH3T3 tox 2 inactive
O=S(=O)(Nc1ncccn1)c1ccc(NC(=S)Nc2ccc3c(c2)OCCO3)cc1	none (no result: KDM4C inh, T cruzi growth-1)
C[C@H](CO)N1C[C@H](C)[C@H](CN(C)C(=O)Nc2ccc(F)cc2)Oc2c(NC(=O)Nc3cccc4ccccc34)cccc2C1=O	T cruzi growth-1 inconclusive | T cruzi growth-2 109 | T cruzi growth-3 inactive | NIH3T3 tox 37 | NIH3T3 tox 2 95
C[C@H](CO)N1C[C@H](C)[C@@H](CN(C)Cc2ccc(C(F)(F)F)cc2)OCCCC[C@H](C)Oc2ccc(N(C)C)cc2C1=O	T cruzi growth-1 108 | T cruzi growth-2 111 | T cruzi growth-3 inactive | NIH3T3 tox inactive | NIH3T3 tox 2 97
OC[C@@H]1[C@H](c2ccc(/C=C/c3ccccc3)cc2)[C@@H]2CN(Cc3cccnc3)CCCCN12	T cruzi growth-1 105 (no result: IDH1 R132H inh) | T cruzi growth-2 111 | T cruzi growth-3 inactive | NIH3T3 tox 41 | NIH3T3 tox 2 103
COc1ccc(NC(=O)N2CCCCN3[C@H](CO)[C@H](c4ccc(C5=CCCCC5)cc4)[C@@H]3C2)cc1	T cruzi growth-1 113.8 (no result: IDH1 R132H inh) | T cruzi growth-2 109.5 | T cruzi growth-3 inactive | NIH3T3 tox inactive | NIH3T3 tox 2 80.9
C[C@@H]1CCCCO[C@@H](CN(C)Cc2ccc3c(c2)OCO3)[C@H](C)CN([C@@H](C)CO)C(=O)c2cc(NC(=O)Nc3ccc(C(F)(F)F)cc3)ccc2O1	T cruzi growth-1 inconclusive (no result: IDH1 R132H inh) | T cruzi growth-2 99 | T cruzi growth-3 111 | NIH3T3 tox inactive | NIH3T3 tox 2 53
O=C(CSc1nnc2c(n1)[nH]c1ccccc12)NCc1ccccc1	none (no result: KDM4C inh, T cruzi growth-1)
C[C@H]1CN([C@@H](C)CO)S(=O)(=O)c2ccc(-c3cncnc3)cc2O[C@@H]1CN(C)Cc1cncnc1	none
C[C@@H]1CN([C@H](C)CO)S(=O)(=O)c2ccc(C#Cc3ccccc3)cc2O[C@@H]1CN(C)C	none
CC1CCc2c(sc3ncnc(NCc4ccco4)c23)C1 (stereo unspecified)	none (no result: KDM4C inh, T cruzi growth-1)
Cc1noc(C)c1S(=O)(=O)N(C)C[C@H]1Oc2ccc(NS(=O)(=O)c3ccccc3)cc2CC(=O)N([C@H](C)CO)C[C@@H]1C	KDM4C inh 45.1
COc1ccc(CN2C[C@@H](C)[C@H](OC)CN(C)C(=O)c3ccc(NC(=O)c4nc5ccccc5s4)cc3OC[C@H]2C)cc1	none
C/C(=C\CC[C@@H](C)[C@H]1CC(OC2OCC(O)C(O)C2O)[C@@]2(C)C3CC[C@H]4C(C)(C)[C@@H](O[C@@H]5OC(CO)C(O)C(O)C5OC5OC(CO)C(O)C(O)C5O)CC[C@@]45C[C@@]35CC(O)[C@]12C)C(=O)OC1OC(CO)C(O)C(O)C1O (stereo partly specified)	none (no result: KDM4C inh, T cruzi growth-1)
Cc1cccc(OCC(O)Cn2cnc3ccccc32)c1C (stereo unspecified)	none (no result: KDM4C inh, T cruzi growth-1)
COc1ccc(NC(=O)N2CCCCN3[C@@H](CO)[C@@H](c4ccc(C5=CCCC5)cc4)[C@@H]3C2)cc1	none (no result: KDM4C inh, IDH1 R132H inh)
C=C1[C@@H]2CC[C@H]3[C@@]4(C)C(C[C@H](OC(=O)[C@]5(C)O[C@@H]5C)[C@]3(C2)[C@@H]1OC(C)=O)[C@](C)(C(=O)OC)CC[C@H]4OC(C)=O (stereo partly specified)	none (no result: KDM4C inh, T cruzi growth-1)
